Measurements reported in PMC4878416 (Diabetes, 2016).
pIC50: −log10 of the molar value.

Assays:
[1] = test system: α-cells of endogenous mouse pancreas; test: α-cell proliferation in endogenous mouse pancreas; assay type: in vivo; conditions: 0.25 mg/kg/BW i.p. twice a week for 3 weeks
human β-cells = test: EdU incorporation proliferation assay in dissociated human islet cells; assay type: cell-based
Outline: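 Human islets dissociated in Accutase (5,000 IEQ/mL, 37°C, 20 min), resuspended in CMRL complete medium and seeded at ~30,000 (96-well) or ~15,000 (384-well) cells per well. EdU was present throughout the 6-day treatment, including FK506 cotreatment. Cells were fixed (3% PFA), permeabilised (0.2% Triton X-100) and stained for C-peptide and DAPI. EdU+ β-cells were scored by automated imaging and manually; 4 wells, 9 fields each; mean ± SD; two-tailed t test vs DMSO.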

CLK4 = CLK4 (Homo sapiens, UniProt Q9HAZ1); test: Human kinome profiling, CLK4; assay type: biochemical
Sequence of CLK4 (Q9HAZ1 whole entry): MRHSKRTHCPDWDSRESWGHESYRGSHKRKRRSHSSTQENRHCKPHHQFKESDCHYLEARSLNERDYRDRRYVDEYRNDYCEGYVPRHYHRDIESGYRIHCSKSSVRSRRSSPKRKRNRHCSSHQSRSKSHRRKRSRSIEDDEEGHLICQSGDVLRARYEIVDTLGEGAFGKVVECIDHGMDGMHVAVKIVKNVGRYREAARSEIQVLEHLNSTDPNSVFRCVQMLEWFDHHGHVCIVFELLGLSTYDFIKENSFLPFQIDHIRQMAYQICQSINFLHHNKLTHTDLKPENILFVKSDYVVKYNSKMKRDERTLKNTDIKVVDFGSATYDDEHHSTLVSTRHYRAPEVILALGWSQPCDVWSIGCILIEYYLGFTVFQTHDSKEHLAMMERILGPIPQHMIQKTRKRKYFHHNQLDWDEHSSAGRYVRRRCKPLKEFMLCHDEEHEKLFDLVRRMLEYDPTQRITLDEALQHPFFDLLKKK
Outline: (§1)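 Human kinases profiled by commercial providers under their standard protocols; ATP within 15 μmol/L of the apparent KM for each enzyme.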

CLK2 = CLK2 (Homo sapiens, UniProt P49760); test: Human kinome profiling, CLK2; assay type: biochemical
Sequence of CLK2 (P49760 whole entry): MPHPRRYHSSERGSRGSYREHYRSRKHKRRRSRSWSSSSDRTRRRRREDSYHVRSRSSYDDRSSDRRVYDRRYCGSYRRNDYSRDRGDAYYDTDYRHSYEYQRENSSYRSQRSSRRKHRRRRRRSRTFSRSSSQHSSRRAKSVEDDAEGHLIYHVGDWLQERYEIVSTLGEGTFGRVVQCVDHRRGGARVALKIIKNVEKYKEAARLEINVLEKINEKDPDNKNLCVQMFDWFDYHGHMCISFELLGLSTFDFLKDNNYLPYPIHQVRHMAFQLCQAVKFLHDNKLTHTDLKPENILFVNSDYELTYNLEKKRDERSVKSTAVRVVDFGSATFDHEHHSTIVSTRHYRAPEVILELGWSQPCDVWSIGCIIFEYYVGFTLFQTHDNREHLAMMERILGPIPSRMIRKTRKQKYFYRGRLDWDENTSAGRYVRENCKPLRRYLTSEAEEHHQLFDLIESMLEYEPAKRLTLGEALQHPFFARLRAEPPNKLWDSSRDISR
Outline: as §1

[2] = test system: endogenous NSG pancreatic islets β-cells; test: β-cell proliferation in endogenous pancreatic islets of NSG mice; assay type: in vivo, mouse; conditions: 0.25 mg/kg/BW i.p. twice a week for 3 weeks, vs nontreated or sham-operated mice
Outline: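 Pancreata came from human islet-grafted NSG mice dosed i.p. with test compound (0.25 mg/kg, 50% DMSO) or vehicle twice weekly for 3 weeks. Mice then received BrdU 100 mg/kg i.p. for 3 days and were killed 6 h after the final injection. Sections were stained for insulin, BrdU and DAPI, and BrdU+ β-cells were quantified; n = 4; mean ± SEM; unpaired t test.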

[3] = test system: α-cells of human islet grafts; test: α-cell proliferation in human islets grafted under the mouse kidney capsule; assay type: in vivo; conditions: 0.25 mg/kg/BW i.p. twice a week for 3 weeks
DYRK2 = molecular target: T1, DYRK2 (Homo sapiens, UniProt Q92630); test: Human kinome profiling, DYRK2; assay type: biochemical
T1 sequence (Q92630 1-601): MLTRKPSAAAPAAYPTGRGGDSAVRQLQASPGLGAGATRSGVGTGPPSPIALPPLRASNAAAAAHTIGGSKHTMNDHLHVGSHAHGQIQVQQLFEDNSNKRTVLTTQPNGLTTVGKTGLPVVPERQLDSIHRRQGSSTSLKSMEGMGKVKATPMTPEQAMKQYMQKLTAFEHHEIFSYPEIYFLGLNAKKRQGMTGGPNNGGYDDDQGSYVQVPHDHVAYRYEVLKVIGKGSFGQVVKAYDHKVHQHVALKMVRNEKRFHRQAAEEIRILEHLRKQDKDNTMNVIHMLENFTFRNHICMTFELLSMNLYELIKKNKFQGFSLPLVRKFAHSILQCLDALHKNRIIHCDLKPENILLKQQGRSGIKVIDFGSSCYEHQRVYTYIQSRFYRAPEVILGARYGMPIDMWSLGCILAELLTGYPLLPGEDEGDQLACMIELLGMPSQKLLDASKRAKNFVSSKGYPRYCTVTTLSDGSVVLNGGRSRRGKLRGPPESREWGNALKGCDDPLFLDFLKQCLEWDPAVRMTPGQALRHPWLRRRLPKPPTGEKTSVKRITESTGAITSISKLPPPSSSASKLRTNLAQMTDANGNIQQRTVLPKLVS
Outline: as §1

DYRK3 = molecular target: T2, DYRK3 (Homo sapiens, UniProt O43781); test: Human kinome profiling, DYRK3; assay type: biochemical
T2 sequence (O43781 1-588): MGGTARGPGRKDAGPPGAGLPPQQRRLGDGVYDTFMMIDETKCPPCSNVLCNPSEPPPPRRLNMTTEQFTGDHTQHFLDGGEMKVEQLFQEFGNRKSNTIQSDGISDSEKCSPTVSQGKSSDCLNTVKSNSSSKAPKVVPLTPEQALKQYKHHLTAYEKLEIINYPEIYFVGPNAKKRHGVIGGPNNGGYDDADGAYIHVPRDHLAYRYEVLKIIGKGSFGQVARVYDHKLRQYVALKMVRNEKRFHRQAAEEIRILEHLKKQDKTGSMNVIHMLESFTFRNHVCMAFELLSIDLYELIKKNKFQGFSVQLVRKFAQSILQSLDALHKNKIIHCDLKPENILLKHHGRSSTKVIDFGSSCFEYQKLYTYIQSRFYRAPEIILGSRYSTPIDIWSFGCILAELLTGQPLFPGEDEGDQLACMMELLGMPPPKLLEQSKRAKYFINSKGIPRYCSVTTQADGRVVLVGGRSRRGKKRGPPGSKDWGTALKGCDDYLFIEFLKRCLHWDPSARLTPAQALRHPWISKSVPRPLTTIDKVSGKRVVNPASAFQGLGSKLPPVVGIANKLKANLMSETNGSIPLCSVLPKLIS
Outline: as §1

DYRK4 = molecular target: T3, DYRK4 (Homo sapiens, UniProt Q9NR20); test: Human kinome profiling, DYRK4; assay type: biochemical
T3 sequence (Q9NR20 1-520): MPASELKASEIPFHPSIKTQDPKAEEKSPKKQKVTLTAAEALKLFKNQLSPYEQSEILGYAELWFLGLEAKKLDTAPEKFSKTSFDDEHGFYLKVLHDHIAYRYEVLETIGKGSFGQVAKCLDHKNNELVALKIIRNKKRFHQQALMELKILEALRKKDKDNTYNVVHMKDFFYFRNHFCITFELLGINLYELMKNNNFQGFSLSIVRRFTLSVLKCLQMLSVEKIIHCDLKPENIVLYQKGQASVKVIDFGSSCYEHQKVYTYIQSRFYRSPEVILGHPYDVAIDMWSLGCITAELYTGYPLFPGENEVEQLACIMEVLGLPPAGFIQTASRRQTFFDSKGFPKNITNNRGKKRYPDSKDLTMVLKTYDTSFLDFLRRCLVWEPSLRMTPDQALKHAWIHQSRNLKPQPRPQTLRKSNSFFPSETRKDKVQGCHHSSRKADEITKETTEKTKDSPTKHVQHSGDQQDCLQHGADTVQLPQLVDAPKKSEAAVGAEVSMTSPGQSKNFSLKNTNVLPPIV
Outline: as §1

DYRK1A = DYRK1A (Homo sapiens, UniProt Q13627); test: Human kinome profiling, DYRK1A; assay type: biochemical; conditions: 100 nmol/L
DYRK1B = DYRK1B (Homo sapiens, UniProt Q9Y463); test: Human kinome profiling, DYRK1B; assay type: biochemical
Sequence of DYRK1B (Q9Y463 whole entry): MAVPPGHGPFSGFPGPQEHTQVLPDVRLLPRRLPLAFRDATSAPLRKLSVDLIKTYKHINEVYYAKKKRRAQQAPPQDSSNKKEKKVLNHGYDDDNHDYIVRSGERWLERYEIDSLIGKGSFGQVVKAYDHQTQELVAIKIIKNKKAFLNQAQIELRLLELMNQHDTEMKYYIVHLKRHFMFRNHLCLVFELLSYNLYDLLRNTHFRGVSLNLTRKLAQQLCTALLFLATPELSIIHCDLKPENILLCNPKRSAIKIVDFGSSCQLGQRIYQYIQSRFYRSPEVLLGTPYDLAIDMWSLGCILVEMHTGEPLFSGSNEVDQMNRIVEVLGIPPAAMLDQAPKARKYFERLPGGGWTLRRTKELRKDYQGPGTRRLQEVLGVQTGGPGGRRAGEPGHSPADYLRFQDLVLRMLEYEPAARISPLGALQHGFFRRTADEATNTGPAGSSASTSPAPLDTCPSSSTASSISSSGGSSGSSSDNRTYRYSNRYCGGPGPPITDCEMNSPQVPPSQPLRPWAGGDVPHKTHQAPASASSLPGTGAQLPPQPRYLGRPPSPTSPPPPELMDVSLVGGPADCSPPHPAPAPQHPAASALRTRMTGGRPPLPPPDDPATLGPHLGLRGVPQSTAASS
Outline: as §1

CLK1 = CLK1 (Homo sapiens, UniProt P49759); test: Human kinome profiling, CLK1; assay type: biochemical
Sequence of CLK1 (P49759 whole entry): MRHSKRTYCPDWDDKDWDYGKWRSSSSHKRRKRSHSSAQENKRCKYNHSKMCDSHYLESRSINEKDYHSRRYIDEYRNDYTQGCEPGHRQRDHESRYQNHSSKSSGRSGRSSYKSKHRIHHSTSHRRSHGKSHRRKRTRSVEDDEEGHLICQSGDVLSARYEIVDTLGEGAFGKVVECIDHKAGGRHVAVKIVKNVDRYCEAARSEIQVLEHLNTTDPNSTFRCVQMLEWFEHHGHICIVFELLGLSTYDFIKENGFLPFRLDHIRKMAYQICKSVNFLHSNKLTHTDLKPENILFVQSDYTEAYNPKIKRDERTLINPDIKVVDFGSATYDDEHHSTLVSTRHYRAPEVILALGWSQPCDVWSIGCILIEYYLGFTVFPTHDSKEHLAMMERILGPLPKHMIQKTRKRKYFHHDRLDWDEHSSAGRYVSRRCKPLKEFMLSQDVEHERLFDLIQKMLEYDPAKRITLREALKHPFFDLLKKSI
Outline: as §1

CLK3 = CLK3 (Homo sapiens, UniProt P49761); test: Human kinome profiling, CLK3; assay type: biochemical
Sequence of CLK3 (P49761 whole entry): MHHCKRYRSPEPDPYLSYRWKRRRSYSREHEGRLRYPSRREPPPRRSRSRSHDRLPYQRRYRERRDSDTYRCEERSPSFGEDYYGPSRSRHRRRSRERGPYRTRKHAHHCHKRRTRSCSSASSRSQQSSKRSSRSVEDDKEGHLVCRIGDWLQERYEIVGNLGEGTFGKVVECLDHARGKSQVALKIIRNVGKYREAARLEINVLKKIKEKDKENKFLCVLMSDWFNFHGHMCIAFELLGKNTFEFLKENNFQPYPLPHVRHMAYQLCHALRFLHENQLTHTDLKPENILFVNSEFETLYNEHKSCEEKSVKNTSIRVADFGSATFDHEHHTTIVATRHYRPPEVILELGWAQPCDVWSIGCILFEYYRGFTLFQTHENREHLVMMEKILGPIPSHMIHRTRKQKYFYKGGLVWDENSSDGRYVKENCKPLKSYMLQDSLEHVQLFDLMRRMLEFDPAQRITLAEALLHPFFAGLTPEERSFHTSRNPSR
Outline: as §1

`Nc1ncnc2c1c(I)cn2[C@@H]1O[C@H](CO)[C@@H](O)[C@H]1O` [5-IT, 5-iodotubercidin] was tested, and the “α-cell proliferation in endogenous mouse pancreas, treated vs nontreated” value [1] was “no significant alterations”, the “increase in β-cell proliferation in pair-matched islets” value (human β-cells; 6-day treatment, islets pair-matched to the WS-3 test) was 20 fold and the “concentration of maximal effect on β-cell proliferation” value (human β-cells; 6 days of treatment) was 1 µmol/L. For the same compound, the “increase in β-cell proliferation (EdU incorporation)” value (human β-cells; 6 days of treatment, dissociated human islet cells, maximal effect) was 10- to 12 fold, the “remaining activity CLK4” value (CLK4; 100 nmol/L) was < 10% and the pIC50 (CLK4; read-out: IC50 CLK4, ATP within 15 μmol/L of apparent KM) was 7.85. For the same compound, the “remaining activity CLK2” value (CLK2; 100 nmol/L) was < 10%, the pIC50 (CLK2; read-out: IC50 CLK2, ATP within 15 μmol/L of apparent KM) was 8.00 and the “increase in BrdU+ β-cells in endogenous NSG pancreatic islets” value [2] was ~2.5 fold. The “α-cell proliferation in human islet grafts, treated vs nontreated” value [3] was “no significant alterations”, the “remaining activity DYRK2” value (DYRK2; 100 nmol/L) was < 10% and the pIC50 (DYRK2; read-out: IC50 DYRK2, ATP within 15 μmol/L of apparent KM) was 8.22. The “remaining activity DYRK3” value (DYRK3; 100 nmol/L) was < 10%, the pIC50 (DYRK3; read-out: IC50 DYRK3, ATP within 15 μmol/L of apparent KM) was 8.52 and the “remaining activity DYRK4” value (DYRK4; 100 nmol/L) was < 10%. The pIC50 (DYRK4; read-out: IC50 DYRK4, ATP within 15 μmol/L of apparent KM) was 6.89, the “remaining activity DYRK1A” value (DYRK1A) was < 10% and the “remaining activity DYRK1B” value (DYRK1B; 100 nmol/L) was < 10%. For the same compound, the pIC50 (DYRK1B; read-out: IC50 DYRK1B, ATP within 15 μmol/L of apparent KM) was 8.00, the “remaining activity CLK1” value (CLK1; 100 nmol/L) was < 10% and the pIC50 (CLK1; read-out: IC50 CLK1, ATP within 15 μmol/L of apparent KM) was 7.44. For the same compound, the “remaining activity CLK3” value (CLK3; 100 nmol/L) was < 10% and the pIC50 (CLK3; read-out: IC50 CLK3, ATP within 15 μmol/L of apparent KM) was 6.71.
